HIF act: HIF pathway transcriptional activation. U2OS HRE-luciferase reporter, luminescence; normalized: DMSO 0%, desferrioxamine 100%. activation, % at 7.5 µM (by protocol). AID 1910. actives 0.32% (n = 300,000);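 active = mean activation of at least 10% of the iron chelator positive control signal, with at least half of replicates also reaching 10%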
SR-BI DiI-HDL act: activators of SR-BI mediated HDL lipid uptake. CHO ldlA[mSR-BI] cells, DiI-HDL uptake fluorescence, 3 h; 100 = double the neutral-control signal. activation, % at 12.5 µM. actives 0.096% (n = 320,000);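 active = mean replicate activation of at least 60% and every replicate at or above 60%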
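Assay system: LDL receptor-deficient CHO ldlA cells overexpressing murine SR-BI / Medium: BSA-supplemented, HEPES-buffered Ham's F12, pH 7.4 / Probe or stimulus: DiI-labelled HDL at 10 µg/mL final / Timing: compound with DiI-HDL co-incubation, 3 h at 37 °C / Technique: bottom-read cell fluorescence after medium removal, ex 550/em 595 nm / Measure: HDL uptake via cellular fluorescence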
AHR activator: human AHR activation; AHR-responsive luciferase reporter cells, luminescence; activation, % at 5 µM; actives 2.5% (n = 320,000); in the data active = activation above about 47%
ABCB6 inh 2: inhibitors of human ABC transporter ABCB6 | AID 602162 | fluorescence ratio to DMSO, % at 10 µM | actives 0.19% (n = 360,000) | K562-ABCB6 porphyrin accumulation, flow cytometry, 1 h; hits give low values;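 active = fluorescence ratio to DMSO below 75%, the collection mean minus 3 SD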;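 also: signal is porphyrin accumulated inside mitochondria; lower ratio means ABCB6 inhibition with less porphyrin fluorescence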
SR-BI HDL uptake: inhibitors of mouse SR-BI mediated HDL lipid uptake; ldlA[mSR-BI] CHO cells, DiI-HDL uptake fluorescence, 3 h; inhibition, % at 12.5 µM; actives 0.96% (n = 320,000);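 active = mean replicate inhibition of at least 70% and a set share of replicates each scoring 70 or more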
Target sequence (Q61009 whole entry, looked up): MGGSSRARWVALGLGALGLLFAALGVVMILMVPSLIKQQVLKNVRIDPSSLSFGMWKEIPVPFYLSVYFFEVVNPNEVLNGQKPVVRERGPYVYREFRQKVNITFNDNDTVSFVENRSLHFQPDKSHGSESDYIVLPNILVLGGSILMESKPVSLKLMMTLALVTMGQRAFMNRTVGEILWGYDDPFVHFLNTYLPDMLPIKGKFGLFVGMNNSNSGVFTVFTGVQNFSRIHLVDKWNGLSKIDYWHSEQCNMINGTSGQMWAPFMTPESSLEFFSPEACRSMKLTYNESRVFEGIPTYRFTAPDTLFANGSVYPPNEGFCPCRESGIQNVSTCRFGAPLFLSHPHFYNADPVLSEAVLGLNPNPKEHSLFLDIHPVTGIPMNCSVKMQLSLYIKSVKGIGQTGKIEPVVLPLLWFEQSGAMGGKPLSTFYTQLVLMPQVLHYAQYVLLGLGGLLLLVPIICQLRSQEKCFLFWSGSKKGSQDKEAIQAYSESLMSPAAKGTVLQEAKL
GAA850 FXN act: increases GAA850 frataxin promoter reporter activity; HEK293 lucGAA850 FXN promoter luciferase reporter, 24 h; percent of 10 µM SAHA response; activation, % at 6 µM; actives 0.56% (n = 360,000); AID 540364;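 active = activation above the average of all compounds screened plus 3 SD, cutoff fixed separately per campaign, cut at about 7.5% in these data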
AHR act cf: human AHR activation, confirmation. shares compounds with AHR activator. human cells, AHR-responsive luciferase reporter, luminescence. activation, % at 9 µM. actives 87% (n = 2,300). AID 2845; in the data active = activation above about 49%;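 also: HepG2 hepatoma cells carrying a DRE-driven firefly luciferase reporter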
PXR act counter: activates human PXR in AHR activator counter-screen | cell-based PXR reporter, luciferase luminescence | shares compounds with AHR activator | activation, % at 11.6 µM | actives 88% (n = 2,300); in the data active = activation above about 11%;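 also: human hepatoma DPX-2 cells expressing full-length human PXR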
A number is an active result; n = inactive; x = no result shown. A selection: hits, their analogues and other compounds. The true share with any hit is near 3.9%.

SMILES	HIF act	SR-BI DiI-HDL act	AHR activator	ABCB6 inh 2	SR-BI HDL uptake	GAA850 FXN act	AHR act cf	PXR act counter
COc1cc(C(=O)NCC2CCCO2)ccc1OCc1ccc(Cl)cc1 (centres undefined)	x	n	n	n	n	n	x	x
O=C(N/N=C\c1ccc2c(c1)OCO2)c1cncc(Br)c1	n	n	104	n	n	n	80	10
Cc1cccc(NCC(=O)N/N=C/c2cccc(Br)c2)c1	n	n	n	n	n	n	x	x
COc1cc(/C=N/Nc2ccc(C(F)(F)F)cn2)ccc1O	n	n	n	n	n	n	x	x
C=CCNC(=S)N/N=C/c1ccc(-c2ccc(Br)cc2)o1	n	n	81	n	82	n	132	19
CCOc1ccc2c(c1)c(N=O)c(O)n2C	n	n	94	n	n	n	62	10
N/C(=N\OC(=O)CCCc1ccccc1)c1ccc([N+](=O)[O-])cc1	n	n	n	n	n	n	x	x
Cn1nccc1C(=O)Nc1ccc2c(c1)OCO2	n	n	104	n	n	n	60	19
COc1ccc(S(=O)(=O)NNC(=O)c2cc3c4ccccc4n(C)c3s2)cc1	n	n	110	n	n	n	98	246
CN(C)/C=C1\N=C(c2ccc3c(c2)OCO3)OC1=O	n	n	n	n	n	n	x	x
CC(=O)N1N=C(c2c(-c3ccccc3)c3cc(C)ccc3[nH]c2=O)CC1c1ccco1 (centres undefined)	n	n	n	n	n	n	x	x
C=CCn1c(SCC(=O)N2CCOCC2)nc2c([nH]c3ccccc32)c1=O	n	x	88	n	n	n	92	77
Cc1cccc(N/C(N)=N/c2nc(C)cc(C)n2)c1	n	n	81	n	n	n	50	12
NNC(=O)c1cc(-c2ccc(O)cc2)nc2ccc(Br)cc12	n	x	81	n	x	n	n	n
CN(CC(=O)NCCCn1ccnc1)S(=O)(=O)c1ccc(Cl)cc1	x	n	n	n	n	n	x	x
O=C(N/N=C/c1ccc(O)cc1)c1ccc(COc2cc(Cl)ccc2Cl)o1	n	n	115	n	n	n	83	28
Cc1ccc(C(=O)N[C@H](C(=O)NC2CCCCC2)C(C)C)cc1	x	n	n	n	n	n	x	x
Cc1cc(Br)ccc1NC(=O)c1sc2ncnc(N3CCN(c4ccccn4)CC3)c2c1C	n	n	80	n	n	n	91	19
CN(C(=O)c1cccc(NC(=O)Cc2ccc(NC(=O)C3CCCN(C(=O)C4CCCCC4)C3)cc2)c1)C1CCCC1 (centres undefined)	x	n	x	n	n	n	x	x
N#C/C(=C\Nc1ccc2cn[nH]c2c1)c1nc(-c2ccccc2)cs1	n	n	x	n	n	n	x	x
CCc1cccc2sc(NC(=O)C3CC3)nc12	n	n	91	n	n	n	119	13
CC(=O)Nc1c(C(=O)Nc2ccc3c(c2)OCO3)oc2ccccc12	n	n	113	n	n	n	147	35
COc1ccccc1/C=N/NC(=O)c1csc(C)c1C	x	n	n	n	n	n	x	x
COc1ccccc1-c1nc(-c2ccccn2)no1	n	n	113	n	n	n	118	n
COC(=O)c1cc(C(=O)Nc2cccc(C)n2)cc([N+](=O)[O-])c1	n	n	n	n	n	n	x	x
SMILES	HIF act	SR-BI DiI-HDL act	AHR activator	ABCB6 inh 2	SR-BI HDL uptake	GAA850 FXN act	AHR act cf	PXR act counter
Cc1cc(C)nc(Nc2n[nH]c(-c3ccccc3C)n2)n1	n	n	87	n	n	n	131	45
O=[N+]([O-])c1cnc2ccccn12	n	n	n	n	n	n	x	x
CNC(=O)CSc1nc2ccccc2c(=O)n1C1CCCCC1	n	n	n	n	n	n	x	x
Cc1cc(-c2ccccc2)nc(N/N=C/c2ccc(N(C)C)cc2)n1	n	n	n	n	n	n	x	x
Clc1ccsc1-c1csc(-c2cccnc2)n1	n	n	85	n	n	n	142	25
CS(=O)(=O)N(CC(=O)Nc1cccc([N+](=O)[O-])c1)c1ccccc1	n	n	90	n	n	n	48	83
Cc1[nH]c2ccccc2c1C(=O)/C=C\c1ccccc1Cl	n	n	157	n	n	n	112	78
CCOC(=O)N1CCN(C(=O)CSc2nc3c([nH]c4ccccc43)c(=O)n2CC)CC1	n	n	101	n	n	n	94	54
O=C(COC(=O)c1ccccc1Nc1ccccc1)Nc1ccccc1	n	n	n	n	n	n	x	x
[O-]C(=C(C(=S)Nc1cccc2ccccc12)[n+]1cccc(CO)c1)c1ccc(Cl)s1	x	n	x	n	n	n	x	x
CCOc1ccccc1N1CCN(Cc2cccc(OC)c2O)CC1	n	n	n	n	n	n	x	x
Cc1cc([N+](=O)[O-])ccc1NC(=O)c1cncc(Br)c1	n	n	n	n	n	n	x	x
O=CC1=C(N2CCOCC2)/C(=C/c2ccc(Cl)cc2)CC1	n	n	n	n	n	n	x	x
C[C@H](CO)N1C[C@H](C)[C@H](CN(C)C(=O)c2ccncc2)OCc2cnnn2CCCC1=O	x	x	x	n	x	n	x	x
CCc1noc(C)c1C(=O)OCC(=O)NCCc1ccc(OC)cc1	x	n	x	n	n	n	x	x
CSCc1c(C(=O)Nc2ccc(N3CCOCC3)cc2)oc2ccccc12	n	n	87	n	n	n	95	13
C=CC[C@@H](CC(=O)N[C@H](CO)Cc1ccccc1)C(=O)N[C@@H](COC(=O)[C@@H](CC=C)CC(=O)OC(C)(C)C)Cc1c[nH]c2ccccc12	x	n	n	n	n	n	x	x
Cc1cccc(NC(=S)NC(=O)C2CC2)c1	n	n	n	n	n	n	x	x
Clc1ccccc1N/N=C/c1ccc2c(c1)OCO2	n	n	80	n	n	n	66	35
Cc1ccc(S(=O)(=O)/C(C#N)=C/c2c(N3CCCCC3)nc3ccccn3c2=O)cc1	n	x	n	n	x	n	x	x
CCC(C)[C@H](NC(=O)N1CCCC1)C(=O)O (some centres undefined)	n	n	n	n	n	n	x	x
Fc1ccc(/C=N/NC(=S)Nc2ccc(Cl)cc2Cl)cc1	n	x	84	n	x	n	107	n
COCC(=O)Nc1c(C(=O)Nc2ccc3c(c2)OCO3)oc2ccccc12	n	n	134	n	n	n	100	48
COc1ccccc1-c1nnc(NC(C)=O)s1	n	n	82	n	n	n	59	x
O=C(CN(Cc1ccccc1)C(=O)CCC(=O)Nc1nccs1)NCc1ccco1	n	n	n	n	n	n	x	x
Cn1c(NC(=O)c2ccco2)cc(=O)n(C)c1=O	x	n	n	n	n	n	x	x
O=C(Nc1ccc(Cl)c(Cl)c1)c1ccc(Cl)c(Cl)c1	n	n	168	n	n	n	159	33

Source: PubChem
